Legend:
[1] = test system: Mycobacterium tuberculosis; test: Antimycobacterial activity against Mycobacterium tuberculosis H37Rv infected in B6 mouse assessed as 2 log reduction in bacterial burden in lungs orally treated in water-1% methylcellulose upto 8 days; format: functional; settings: Lung, po, 192 h
In short: (§1)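 Female B6 mice, 8–10 weeks old, infected intratracheally under 3% isoflurane with 10^5 CFU H37Rv in 50 μl PBS. Oral dosing once daily from day 1 to day 8 at a range of doses; lungs harvested day 9, homogenized and plated; colonies counted after 14 days. ED99 (2-log CFU/lung reduction versus untreated controls) fitted from individual log10 CFU/lung to a logistic equation; 5 mice/group; 95% CI.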

[2] = test system: Mycobacterium tuberculosis; test: Antimycobacterial activity against Mycobacterium tuberculosis H37Rv infected in B6 mouse assessed as assessed as lowest concentration to reduce bacterial burden in lungs to level of reduction achieved with higher doses orally treated in water-1% methylcellulose upto 8 days; format: functional, Lung
In short: (§2)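 B6 female mice given intratracheal H37Rv, 105 CFU/mouse in PBS, then oral once-daily treatment on days 1–8 across several doses. On day 9, lung homogenates were plated and CFU counted after 14 days. EDmax taken empirically as the lowest dose giving a lung CFU reduction statistically indistinguishable from higher doses; 5 mice/group.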

[3] = test system: Mycobacterium tuberculosis; test: Antimycobacterial activity against Mycobacterium tuberculosis H37Rv infected in B6 mouse assessed as 2 log reduction in bacterial burden in lungs orally treated in water upto 8 days; format: functional; settings: Lung, po, 192 h; in short: as §1
[4] = test system: Mycobacterium tuberculosis; test: Antimycobacterial activity against Mycobacterium tuberculosis H37Rv infected in B6 mouse assessed as lowest concentration to reduce bacterial burden in lungs to level of reduction achieved with higher doses orally treated in water upto 8 days; format: functional, Lung; in short: as §2
[5] = test system: Mycobacterium tuberculosis; test: Antimycobacterial activity against Mycobacterium tuberculosis H37Rv infected in B6 mouse assessed as 2 log reduction in bacterial burden in lungs orally treated in water-20% captisol upto 8 days; format: functional; settings: Lung, po, 192 h; in short: as §1
[6] = test system: Mycobacterium tuberculosis; test: Antimycobacterial activity against Mycobacterium tuberculosis H37Rv infected in B6 mouse assessed as assessed as lowest concentration to reduce bacterial burden in lungs to level of reduction achieved with higher doses orally treated in water-20% captisol upto 8 days; format: functional, Lung; in short: as §2
[7] = test system: Mycobacterium tuberculosis; test: Antimycobacterial activity against Mycobacterium tuberculosis H37Rv infected in B6 mouse assessed as 2 log reduction in bacterial burden in lungs orally treated in water-20% encapsine upto 8 days; format: functional; settings: Lung, po, 192 h; in short: as §1
[8] = test system: Mycobacterium tuberculosis; test: Antimycobacterial activity against Mycobacterium tuberculosis H37Rv infected in B6 mouse assessed as assessed as lowest concentration to reduce bacterial burden in lungs to level of reduction achieved with higher doses orally treated in water-20% encapsine upto 8 days; format: functional, Lung; in short: as §2

**Q.** Which ED99 [1] does the source give for CC[C@@H](CO)NCCN[C@@H](CC)CO [ETHAMBUTOL] here?
**A.** Its ED99 is 21.6 mg/kg.

**Q.** What about the Emax [2] of the same compound?
**A.** The Emax was 300 mg/kg.

**Q.** NNC(=O)c1ccncc1 [ISONIAZID] was tested. Which ED99 [3] did it give?
**A.** Its ED99 is 0.95 mg/kg.

**Q.** What about the Emax [4] of the same compound?
**A.** Its Emax is 25 mg/kg.

**Q.** Which ED99 [1] does the source give for CC(=O)NC[C@H]1CN(c2ccc(N3CCOCC3)c(F)c2)C(=O)O1 [LINEZOLID] here?
**A.** The ED99 was 28 mg/kg.

**Q.** And the Emax [2]?
**A.** The Emax was “>=300 mg kg-1”.

**Q.** Which ED99 [5] does the source give for COc1c(N2C[C@@H]3CCCN[C@@H]3C2)c(F)cc2c(=O)c(C(=O)O)cn(C3CC3)c12 [MOXIFLOXACIN] here?
**A.** Its ED99 is 27.7 mg/kg.

**Q.** What about the Emax [6] of the same compound?
**A.** Its Emax is 100 mg/kg.

**Q.** With NC(=O)c1cnccn1 [PYRAZINAMIDE] as the compound, how does the ED99 [1] read?
**A.** The ED99 was 362 mg/kg.

**Q.** What about the Emax [2] of the same compound?
**A.** The Emax was “>=1000 mg kg-1”.

**Q.** With CO[C@H]1/C=C/O[C@@]2(C)Oc3c(C)c(O)c4c(O)c(c(/C=N/N5CCN(C)CC5)c(O)c4c3C2=O)NC(=O)/C(C)=C\C=C\[C@H](C)[C@H](O)[C@@H](C)[C@@H](O)[C@@H](C)[C@H](OC(C)=O)[C@@H]1C [RIFAMPIN] as the compound, how does the ED99 [7] read?
**A.** Its ED99 is 9.8 mg/kg.

**Q.** What about the Emax [8] of the same compound?
**A.** Its Emax is 30 mg/kg.

Source: ChEMBL document CHEMBL1255432, “Fast standardized therapeutic-efficacy assay for drug discovery against tuberculosis” (2010)
